# Measurements: ChEMBL document CHEMBL5058577, “EUbOPEN Chemogenomics Library 2 (Multiplex)” (2022)
# System: U2OS
# Experiment: Multiplex assay against U2OS
# Format: toxicity, cell-based
# Details: human
# Method in brief: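 Values for tubulin, mitochondrial-mass and membrane-permeability phenotypes are per cents of cells with healthy nuclei. These cells were identified by CellPathfinder machine-learning gating of live cells that had been stained at seeding with Hoechst33342, BioTracker Green Microtubule Cytoskeleton Dye, MitoTracker Red and Annexin V Alexa Fluor 680 and imaged on a CQ1 microscope at 37°C and 5% CO2 after compound addition. The gating first set Hoechst high-intensity objects apart from normal cells, then split normal cells into healthy, pyknosed or fragmented nuclei, and pyknosed cells into mitotic or apoptotic.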
# [1] = 12 h, 1 µM, compound concentration 1 uM, replicate 1
# [2] = 12 h, 1 µM, compound concentration 1 uM, replicate 2
# [3] = 12 h, 10 µM, compound concentration 10 uM, replicate 1
# [4] = 12 h, 10 µM, compound concentration 10 uM, replicate 2
# [5] = 24 h, 1 µM, compound concentration 1 uM, replicate 1
# [6] = 24 h, 1 µM, compound concentration 1 uM, replicate 2
# [7] = 24 h, 10 µM, compound concentration 10 uM, replicate 1
# [8] = 24 h, 10 µM, compound concentration 10 uM, replicate 2
# [9] = 48 h, 1 µM, compound concentration 1 uM, replicate 1
# [10] = 48 h, 1 µM, compound concentration 1 uM, replicate 2
# [11] = 48 h, 10 µM, compound concentration 10 uM, replicate 1
# [12] = 48 h, 10 µM, compound concentration 10 uM, replicate 2
compound,measurement,setting,value
CCCCC1=NC2(CCCC2)C(=O)N1Cc1ccc(-c2ccccc2-c2nnn[nH]2)cc1 [IRBESARTAN],Population Apoptotic (%),[1],83%
same,Population Fragmented Nuclei (%),[1],25%
same,Population Healthy Nuclei (%),[1],66%
same,Population Hoechst High Intensity Objects (%),[1],2%
same,Population Membrane Permeable-Phenotype (%),[1],5%
same,Population Mitochondria Different-Phenotype (%),[1],1%
same,Population Mitotic Cells (%),[1],16%
same,Population Normal (%),[1],97%
same,Population Pyknosed Nuclei (%),[1],7%
same,Population Tubulin-Different-Phenotype (%),[1],1%
same,Total Cell Count,[1],233
same,Population Apoptotic (%),[2],77%
same,Population Fragmented Nuclei (%),[2],9%
same,Population Healthy Nuclei (%),[2],82%
same,Population Hoechst High Intensity Objects (%),[2],0%
same,Population Membrane Permeable-Phenotype (%),[2],11%
same,Population Mitotic Cells (%),[2],22%
same,Population Normal (%),[2],99%
same,Population Tubulin-Different-Phenotype (%),[2],8%
same,Total Cell Count,[2],124
same,Population Apoptotic (%),[3],91%
same,Population Fragmented Nuclei (%),[3],22%
same,Population Healthy Nuclei (%),[3],68%
same,Population Hoechst High Intensity Objects (%),[3],2%
same,Population Membrane Permeable-Phenotype (%),[3],4%
same,Population Mitochondria Different-Phenotype (%),[3],3%
same,Population Mitotic Cells (%),[3],8%
same,Population Normal (%),[3],97%
same,Population Pyknosed Nuclei (%),[3],9%
same,Population Tubulin-Different-Phenotype (%),[3],2%
same,Total Cell Count,[3],254
same,Population Apoptotic (%),[4],100%
same,Population Fragmented Nuclei (%),[4],18%
same,Population Healthy Nuclei (%),[4],74%
same,Population Hoechst High Intensity Objects (%),[4],0%
same,Population Membrane Permeable-Phenotype (%),[4],8%
same,Population Mitochondria Different-Phenotype (%),[4],6%
same,Population Mitotic Cells (%),[4],0%
same,Population Normal (%),[4],100%
same,Population Pyknosed Nuclei (%),[4],8%
same,Population Tubulin-Different-Phenotype (%),[4],8%
same,Total Cell Count,[4],100
same,Population Apoptotic (%),[5],70%
same,Population Fragmented Nuclei (%),[5],23%
same,Population Healthy Nuclei (%),[5],69%
same,Population Hoechst High Intensity Objects (%),[5],3%
same,Population Membrane Permeable-Phenotype (%),[5],6%
same,Population Mitochondria Different-Phenotype (%),[5],3%
same,Population Mitotic Cells (%),[5],29%
same,Population Normal (%),[5],96%
same,Population Pyknosed Nuclei (%),[5],7%
same,Population Tubulin-Different-Phenotype (%),[5],3%
same,Total Cell Count,[5],241
same,Population Apoptotic (%),[6],66%
same,Population Fragmented Nuclei (%),[6],12%
same,Population Healthy Nuclei (%),[6],76%
same,Population Hoechst High Intensity Objects (%),[6],2%
same,Population Membrane Permeable-Phenotype (%),[6],9%
same,Population Mitochondria Different-Phenotype (%),[6],2%
same,Population Mitotic Cells (%),[6],33%
same,Population Normal (%),[6],97%
same,Population Pyknosed Nuclei (%),[6],10%
same,Population Tubulin-Different-Phenotype (%),[6],4%
same,Total Cell Count,[6],142
same,Population Apoptotic (%),[7],96%
same,Population Fragmented Nuclei (%),[7],18%
same,Population Healthy Nuclei (%),[7],73%
same,Population Hoechst High Intensity Objects (%),[7],2%
same,Population Membrane Permeable-Phenotype (%),[7],6%
same,Population Mitochondria Different-Phenotype (%),[7],3%
same,Population Mitotic Cells (%),[7],4%
same,Population Normal (%),[7],97%
same,Population Pyknosed Nuclei (%),[7],8%
same,Population Tubulin-Different-Phenotype (%),[7],4%
same,Total Cell Count,[7],301
same,Population Apoptotic (%),[8],91%
same,Population Healthy Nuclei (%),[8],72%
same,Population Hoechst High Intensity Objects (%),[8],0%
same,Population Membrane Permeable-Phenotype (%),[8],7%
same,Population Mitotic Cells (%),[8],8%
same,Population Normal (%),[8],99%
same,Population Tubulin-Different-Phenotype (%),[8],3%
same,Total Cell Count,[8],135
same,Population Apoptotic (%),[9],97%
same,Population Fragmented Nuclei (%),[9],18%
same,Population Healthy Nuclei (%),[9],71%
same,Population Hoechst High Intensity Objects (%),[9],2%
same,Population Membrane Permeable-Phenotype (%),[9],5%
same,Population Mitochondria Different-Phenotype (%),[9],2%
same,Population Mitotic Cells (%),[9],2%
same,Population Normal (%),[9],97%
same,Population Pyknosed Nuclei (%),[9],10%
same,Population Tubulin-Different-Phenotype (%),[9],2%
same,Total Cell Count,[9],357
same,Population Apoptotic (%),[10],94%
same,Population Fragmented Nuclei (%),[10],14%
same,Population Healthy Nuclei (%),[10],76%
same,Population Hoechst High Intensity Objects (%),[10],4%
same,Population Membrane Permeable-Phenotype (%),[10],6%
same,Population Mitochondria Different-Phenotype (%),[10],1%
same,Population Mitotic Cells (%),[10],5%
same,Population Normal (%),[10],95%
same,Population Pyknosed Nuclei (%),[10],9%
same,Total Cell Count,[10],198
same,Population Apoptotic (%),[11],89%
same,Population Fragmented Nuclei (%),[11],14%
same,Population Healthy Nuclei (%),[11],75%
same,Population Hoechst High Intensity Objects (%),[11],3%
same,Population Membrane Permeable-Phenotype (%),[11],7%
same,Population Mitochondria Different-Phenotype (%),[11],3%
same,Population Mitotic Cells (%),[11],10%
same,Population Normal (%),[11],96%
same,Population Pyknosed Nuclei (%),[11],9%
same,Population Tubulin-Different-Phenotype (%),[11],3%
same,Total Cell Count,[11],419
same,Population Apoptotic (%),[12],94%
same,Population Fragmented Nuclei (%),[12],16%
same,Population Healthy Nuclei (%),[12],72%
same,Population Hoechst High Intensity Objects (%),[12],4%
same,Population Membrane Permeable-Phenotype (%),[12],9%
same,Population Mitochondria Different-Phenotype (%),[12],7%
same,Population Mitotic Cells (%),[12],5%
same,Population Normal (%),[12],95%
same,Population Pyknosed Nuclei (%),[12],10%
same,Population Tubulin-Different-Phenotype (%),[12],7%
same,Total Cell Count,[12],175
